# Source: PubChem BioAssay (several laboratories)
# Mcl-1 Bim block – inhibitors of Bim peptide binding to Mcl-1, primary screen, biochemical, bead-based flow cytometry, multiplex; actives 0.1% (n = 190,000); AID 1009, 2008; inhibition, % at 10 µM; Induced myeloid leukemia cell differentiation protein Mcl-1 (Homo sapiens), Q07820; Bim peptide-Mcl-1 binding; in the data active = inhibition above about 40%
# Target sequence (Q07820 whole entry, looked up): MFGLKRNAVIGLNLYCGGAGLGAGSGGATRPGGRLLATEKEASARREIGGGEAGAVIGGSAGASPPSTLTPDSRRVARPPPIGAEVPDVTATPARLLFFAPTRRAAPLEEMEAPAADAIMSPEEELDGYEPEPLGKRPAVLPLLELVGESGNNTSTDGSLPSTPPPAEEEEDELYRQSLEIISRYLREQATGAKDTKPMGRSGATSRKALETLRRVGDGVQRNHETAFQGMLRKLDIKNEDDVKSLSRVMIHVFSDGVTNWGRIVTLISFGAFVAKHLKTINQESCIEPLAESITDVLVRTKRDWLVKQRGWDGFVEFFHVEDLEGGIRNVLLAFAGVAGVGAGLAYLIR
# Mcl1-Bid inh – Mcl-1/Bid binding inhibitors, primary screen, biochemical, TR-FRET, 1536-well. Induced myeloid leukemia cell differentiation protein Mcl-1 (Homo sapiens), Q07820. actives 0.97% (n = 220,000). inhibition, % at 21.7 µM. AID 1021, 2008. TR-FRET Mcl-1/Bid-Dy647 peptide binding;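 active = compounds that cut the binding signal by more than half at the single screening dose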;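 note: His-tagged Mcl-1 with europium anti-His antibody binding Bid BH3 peptide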
# Mcl1-Noxa inh – Mcl-1/Noxa binding inhibitors, primary screen, biochemical, TR-FRET, 1536-well; Induced myeloid leukemia cell differentiation protein Mcl-1 (Homo sapiens), Q07820; TR-FRET Mcl-1/Noxa peptide binding, 2 h; inhibition, % at 21.7 µM; actives 1.5% (n = 220,000); AID 1022, 2008;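 active = compounds that cut the protein-peptide binding signal by more than 50% relative to plate controls in a single-dose test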;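 note: His-tagged Mcl-1 with rhodamine Noxa BH3 peptide and terbium anti-His antibody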
# RBBP9 inhibitor – human RBBP9 inhibitors, primary screen, biochemical, fluorescence polarization, FP-Rh probe, HTS. Serine hydrolase RBBP9 (Homo sapiens), O75884. actives 0.2% (n = 220,000). inhibition, % at 7.94 µM. recombinant RBBP9;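 active = inhibition above the campaign mean of all tested compounds plus 3 SD, cut at about 14% in these data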
# Target sequence (O75884 whole entry, looked up): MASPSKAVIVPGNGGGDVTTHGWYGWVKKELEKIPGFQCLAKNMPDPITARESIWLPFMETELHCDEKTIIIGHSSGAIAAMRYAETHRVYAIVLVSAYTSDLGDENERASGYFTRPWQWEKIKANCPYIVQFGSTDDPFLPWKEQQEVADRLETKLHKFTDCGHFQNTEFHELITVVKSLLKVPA
#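 Measured by – fluorescence polarization · Test system – RBBP9 protein · Input – 2.5 µM RBBP9 dispensing solution, before mixing · Measure – percent inhibition from mP, scaled between DMSO and no-protein wells · Benchmarks – DMSO-treated enzyme wells and wells lacking RBBP9 · Times – preincubation 30 min plus labeling 45 min at 25 °C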
# EBV gp42 block – Epstein-Barr virus gp42 inhibitors, primary screen, biochemical, uHTS, fluorescence polarization | Glycoprotein 42 (Epstein-Barr virus (strain AG876)), Q1HVG2 | Fluorescence polarization binding assay, mP read-out | inhibition, % (tested at 21.74 µM) | actives 0.42% (n = 220,000); in the data active = inhibition above about 50%
# MCL1-BIM inh – inhibitors of MCL1 binding to BIM-BH3, primary screen, biochemical, fluorescence polarization. Induced myeloid leukemia cell differentiation protein Mcl-1 (Homo sapiens), Q07820. GST-MCL1 / FITC-Bim-BH3 fluorescence polarization. inhibition, % at 10.9 µM. actives 0.68% (n = 320,000). AID 2057, 2009;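 active = inhibition above the mean inhibition of all tested compounds plus 3 SD, set per campaign, cut at about 40% in these data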;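 note: higher means more loss of mP so more displacement of Bim peptide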
# Hits are given with their value; 0 = inactive; - = no result shown. Most compounds without a hit are left out; they make up all but 2.2% or so of the library.
SMILES,Mcl-1 Bim block,Mcl1-Bid inh,Mcl1-Noxa inh,RBBP9 inhibitor,EBV gp42 block,MCL1-BIM inh
COC(=O)N(NC(=O)C(O)(c1ccccc1)c1ccccc1)c1ccccc1,0,60.1,0,0,0,0
CCOC(=O)C1CCCN(Cc2ccccc2OCC)C1 (configuration not stated),0,98,0,0,0,0
COC(=O)[C@]1(C)N[C@H](c2ccc(SC3CCCCC3)c(OC)c2)[C@@H]2C(=O)N(C)C(=O)[C@@H]21,-,-,-,-,-,0
O=C(O)CC(CC(=O)NCC(O)c1ccccc1)c1ccccc1 (configuration not stated),-,-,-,-,-,0
CCCOc1ccc(C2C3=C(Nc4nc(N)[nH]c(=O)c42)c2ccccc2C3=O)cc1 (configuration not stated),-,0,0,0,0,0
COc1ccc2[nH]c3c(=O)n(Cc4ccc(C(=O)N5CCC(C(N)=O)CC5)cc4)c(=S)[nH]c3c2c1,0,0,61,0,0,0
O=C(Nc1cc(S(=O)(=O)N2CCOCC2)ccc1N1CCCC1)c1cccnc1Cl,-,0,0,0,0,0
O=C(c1cnn2c(C(F)(F)F)cc(-c3cccs3)nc12)N1CCOCC1,0,68.8,0,0,0,0
O=C(NNc1c([N+](=O)[O-])cc(C(F)(F)F)cc1[N+](=O)[O-])c1ccco1,-,-,-,-,-,0
CCOC(=O)c1c2c3c(c(Cl)ccc3[nH]c1=O)C(=O)c1ccccc1-2,0,0,0,0,0,-
Cc1cc(C(=O)O)c(C)n1-c1ccccc1,0,0,0,0,0,0
CCC1CSC(Nc2ccc(C(=O)/C=C/c3cccc(C)c3)cc2)=N1 (configuration not stated),0,0,85,0,0,0
COc1ccc(C2Nc3ccccc3C(=O)N2Cc2ccco2)cc1CN1C(=O)c2ccccc2C1=O (configuration not stated),0,0,0,0,0,0
Cc1ccc(CNC(=O)COc2ccc(C)nc2[N+](=O)[O-])cc1,0,0,0,0,0,0
CCOc1ccc(OCC(=O)Nc2ccc(S(=O)(=O)Nc3cc(C)nc(C)n3)cc2)cc1,0,0,68.4,0,0,0
CN(C)/C=C/C(=O)c1ccc(Cl)cc1Cl,0,0,0,0,0,0
Cc1cccc(Cn2c(N3CCc4ccccc4C3)nc3c2c(=O)[nH]c(=O)n3C)c1,0,0,63,0,0,0
Cc1nnc(SCC(=O)Nc2cc(Cl)ccc2Cl)n1CC1CCCO1 (configuration not stated),-,-,-,-,-,0
Cc1ccccc1CNS(=O)(=O)c1c(C)[nH]c(C)c1C(=O)N1CCCCC1,-,-,-,-,-,0
Cc1c(Cc2ccccc2)c(NCCN(C)C)n2c(nc3ccccc32)c1C#N,-,0,79,0,0,0
O=C1CC(C(=O)N2CCc3ccccc32)CN1c1ccccc1 (configuration not stated),-,-,-,-,-,0
Cn1cc([N+](=O)[O-])c(C(=O)Nc2cc(Oc3cccnc3)cc([N+](=O)[O-])c2)n1,0,0,0,0,0,0
COC(=O)C1=C(C)Nc2[nH]c(=S)[nH]c(=O)c2C1c1ccc(O)cc1 (configuration not stated),-,0,0,0,0,0
CCCN1C(=O)/C(=C\c2nc3ccccc3c(=O)[nH]2)c2ccccc21,0,50.5,0,0,0,-
Cc1cc(C)n(-c2cccc3cccnc23)n1,0,0,0,0,0,0
SMILES,Mcl-1 Bim block,Mcl1-Bid inh,Mcl1-Noxa inh,RBBP9 inhibitor,EBV gp42 block,MCL1-BIM inh
O=C(CCl)Nc1nc(-c2ccco2)c(-c2ccco2)s1,0,0,53,0,0,0
N#Cc1ccc(-c2cccnc2)nc1SCC(=O)Nc1sc2c(c1C#N)CCC2,0,0,60.3,0,0,0
CC1C(c2ccccc2)N(C)CCC12NC(=O)NC2=O (configuration not stated),0,88,0,0,0,0
S=c1[nH]nc(-c2cccs2)n1/N=C/c1c(Cl)cccc1Cl,0,0,56,0,0,0
Cc1ccc(-c2cc(C(=O)N3CCCc4ccccc43)no2)cc1,0,0,0,0,0,0
O=C(CSc1nc2ccccc2n1CCc1ccccc1)c1ccc(O)c(O)c1,0,52,102,0,72,-
COc1ccc(N)cc1-n1c(C)ccc1C,0,0,0,0,0,45.6
O=C(O)COc1ccc(C(NC(=O)c2c(F)cccc2F)NC(=O)c2c(F)cccc2F)cc1,-,-,-,-,-,0
CN(C)c1ccc(NC(=O)CSc2nc(N)c(C(=O)Nc3ccc(N(C)C)cc3)s2)cc1,0,0,73,0,0,0
C=CC(c1ccccc1)C(C(=O)c1ccccc1)N(C)C (configuration not stated),0,82.2,0,0,0,-
Cc1cc(CC(=O)O)c2oc(-c3ccoc3)cc(=O)c2c1,-,-,-,-,-,47
Cc1cc(C)c(Nc2cc(S(=O)(=O)O)c(N)c3c2C(=O)c2ccccc2C3=O)c(C)c1,0,94.2,106.7,0,0,52.0
O=C(Nc1ccc(N2CCCC2)c(Cl)c1)c1ccc([N+](=O)[O-])o1,0,0,59,0,0,-
Cc1ccc(NC2=C(NC(=O)c3ccccc3)C(=O)c3ccccc3C2=O)cc1Cl,0,0,86,0,0,0
Cn1c(=O)c2ccccc2n(CC(=O)N2CCCc3ccccc32)c1=O,-,-,-,-,-,0
Cc1cccn2c(=O)c3cc(C#N)c(=NC(=O)c4ccco4)n(Cc4ccco4)c3nc12,-,0,0,0,0,0
CN(Cc1ccccc1)C(=S)Nc1cccnc1,0,0,0,0,0,0
CCN=c1scc(C)n1/N=C/c1cc(Br)c(O)c(Br)c1,0,0,73,0,0,0
O=[N+]([O-])c1cc(S(=O)(=O)Nc2ccc(Cl)cc2)ccc1N/N=C/c1ccncc1,0,0,52,0,0,0
Nc1nc2ccc([N+](=O)[O-])c(N)c2s1,0,0,53.7,0,0,0
CCOC(=O)c1c(C)oc2c1c1c(c3ccccc32)OCN(Cc2cccnc2)C1,0,0,71.1,0,0,-
O=C(Nc1ccc([N+](=O)[O-])cc1Cl)c1cc(Cl)ccc1O,-,-,-,-,-,0
COc1ccc(/C=N/NC(=O)c2nnn(-c3nonc3N)c2CN(C)c2ccccc2)cc1,-,-,-,-,-,0
CCN(CC)c1ccc(/C=C(\C#N)C(N)=O)cc1,0,0,0,0,0,-
CCOc1cccc(NC(=O)C2CC(=O)N(C)C(=Nc3ccccc3)S2)c1 (configuration not stated),0,0,0,0,0,0
CCC(C)NC(=O)CSc1nc2cc3c(cc2c(=O)n1Cc1ccco1)OCO3 (configuration not stated),0,54,0,0,0,-
COc1cccc(-c2csc(N3CCN(C(=S)Nc4cccc(Cl)c4)CC3)n2)c1,0,89,0,0,0,0
NC(=O)c1ccsc1NC(=O)COC(=O)/C=C/c1ccc([N+](=O)[O-])cc1,-,0,79,0,0,0
COc1ccc(N2CCN(C3CCCN(S(=O)(=O)c4ccc(C)cc4C)C3)CC2)cc1 (configuration not stated),-,-,-,-,-,0
Cc1ccc(Cn2c(=N)c(C(=O)NCc3ccco3)cc3c(=O)n4ccccc4nc32)cc1,0,0,80,0,0,0
